Source: ChEMBL document CHEMBL2177081, “Orally active metabotropic glutamate subtype 2 receptor positive allosteric modulators: structure-activity relationships and assessment in a rat model of nicotine dependence” (J Med Chem, 2012)

Assays:
Rattus norvegicus [1] = experiment: Cmax in rat at 10 mg/kg, po; assay type: ADME, organism-based; set-up: dose 10 mg/kg, route oral; conditions: in vivo
Method in brief: (§1)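 Sodium salts were given to rats by oral dose at 10 mg/kg in sterile water, with n = 3 or 5 animals per compound. Plasma concentration was measured over time to give Cmax, Tmax, terminal half-life and oral bioavailability (F). Brain and plasma were taken at or near Tmax.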

Rattus norvegicus [2] = experiment: Tmax in rat at 10 mg/kg, po; assay type: ADME, organism-based; set-up: dose 10 mg/kg, route oral; conditions: in vivo
Rattus norvegicus [3] = experiment: AUC (0 to t) in rat at 10 mg/kg, po; assay type: ADME, organism-based, Plasma; set-up: dose 10 mg/kg, route oral; conditions: in vivo
Method in brief: (§2)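 Sodium salt given orally at 10 mg/kg in sterile water to rats, n = 3 (n = 5 for one compound). Plasma was sampled over time for Cmax, Tmax, AUC(0–t), t1/2 and oral bioavailability. Brain and plasma were harvested at or near Tmax to measure levels and the brain:plasma ratio.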

Rattus norvegicus [4] = experiment: (§3) Cmax in rat at 10 mg/kg, ip; assay type: ADME, organism-based; set-up: dose 10 mg/kg, route intraperitoneal; conditions: in vivo
Method in brief: (§4)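 Intraperitoneal dosing in rats at 10 mg/kg, sodium salt form, sterile water vehicle. Cmax is the maximum compound concentration detected in plasma, and terminal half-life was derived from the plasma profile.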

Rattus norvegicus [5] = experiment: Volume of distribution in rat at 10 mg/kg, po; assay type: ADME, organism-based; set-up: dose 10 mg/kg, route oral; conditions: in vivo
Method in brief: (§5)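 Rats dosed orally at 10 mg/kg as sodium salts in sterile water, n = 3 (n = 5 for one compound). Plasma sampled for PK parameters; brain and plasma harvested at or near Tmax for levels and brain:plasma ratio.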

Rattus norvegicus [6] = experiment: Volume of distribution in rat at 10 mg/kg, ip; assay type: ADME, organism-based; set-up: dose 10 mg/kg, route intraperitoneal; conditions: in vivo
Method in brief: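 Intraperitoneal dose of 10 mg/kg in rats, given as sodium salt in sterile water; plasma PK parameters including volume of distribution.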

Rattus norvegicus [7] = experiment: AUC (0 to t) in rat at 10 mg/kg, ip; assay type: ADME, organism-based, Plasma; set-up: dose 10 mg/kg, route intraperitoneal; conditions: in vivo
Rattus norvegicus [8] = experiment: Ratio of drug level in brain to plasma in rat at 10 mg/kg, po
Brain = experiment: Drug level in rat brain at 10 mg/kg, po; assay type: ADME, organism-based; set-up: dose 10 mg/kg, route oral; conditions: in vivo, read-out: Drug uptake; method in brief: as §2
Rattus norvegicus [9] = experiment: Volume of distribution in rat at 2 mg/kg, iv; assay type: ADME, organism-based; set-up: dose 2 mg/kg, route intravenous; conditions: in vivo
Method in brief: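 Intravenous dose of 2 mg/kg in rats, given as sodium salt in sterile water; plasma PK parameters including volume of distribution.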

Plasma = experiment: Plasma concentration in rat at 10 mg/kg, po; assay type: ADME, organism-based; set-up: dose 10 mg/kg, route oral; conditions: in vivo; method in brief: as §5
Rattus norvegicus [10] = experiment: Cmax in rat at 2 mg/kg, iv; assay type: ADME, organism-based; set-up: dose 2 mg/kg, route intravenous; conditions: in vivo
Method in brief: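 Rats received sodium salts intravenously at 2 mg/kg in sterile water. Cmax is the maximum compound concentration detected in plasma, and terminal half-life was derived from the plasma concentration–time profile.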

Rattus norvegicus [11] = experiment: Oral bioavailability in rat at 10 mg/kg; assay type: ADME, organism-based; conditions: in vivo; method in brief: as §1
Rattus norvegicus [12] = experiment: AUC (0 to t) in rat at 2 mg/kg, iv; assay type: ADME, organism-based, Plasma; set-up: dose 2 mg/kg, route intravenous; conditions: in vivo
[13] = as §3; assay type: ADME, organism-based; set-up: dose 10 mg/kg, route intraperitoneal; conditions: in vivo; method in brief: as §4

| Structure (SMILES) | Cmax (Rattus norvegicus [1]) | Tmax (Rattus norvegicus [2]) | AUCt (Rattus norvegicus [3]) | Cmax (Rattus norvegicus [4]) | Vd (Rattus norvegicus [5]) | Vd (Rattus norvegicus [6]) | AUCt (Rattus norvegicus [7]) | BPR (Rattus norvegicus [8]) | concentration (Brain) | Vd (Rattus norvegicus [9]) | concentration (Plasma) | Cmax (Rattus norvegicus [10]) | F (Rattus norvegicus [11]) | AUCt (Rattus norvegicus [12]) | Cmax [13] |
| --- | --- | --- | --- | --- | --- | --- | --- | --- | --- | --- | --- | --- | --- | --- | --- |
| O=C([O-])c1cc(-c2cccc(-c3ccc4c(c3)CN(C3CCCC3)C4=O)c2)ccc1Cl.[Na+] | 400 nM | 30 min | 2.67 µM·h | 2000 nM | 96.2 mL | 21.2 mL | 3.23 µM·h | – | – | – | – | – | – | – | – |
| O=C([O-])c1cc(-c2cccc(COc3ccc4c(c3)CN(C3CCCC3)C4=O)c2)ccc1O.[Na+] | 1600 nM | 30 min | 7.1 µM·h | – | 28 mL | – | – | 0.0335 | 7.1 nM | 4.3 mL | 210 nM | 3900 nM | 109.2% | 2.57 µM·h | – |
| COc1ccc(C(=O)[O-])cc1-c1cccc(COc2ccc3c(c2)CN(C2CCCC2)C3=O)c1.[Na+] | 4000 nM | 30 min | 12 µM·h | – | 10875.2 mL | – | – | 0.13 | 180 nM | 4620 mL | 1460 nM | 5600 nM | 84.8% | 6.7 µM·h | – |
| O=C([O-])c1cc(-c2cccc(COc3ccc4c(=O)n(C5CC5)sc4c3)c2)ccc1Cl.[Na+] | 8500 nM | 60 min | 61.5 µM·h | – | 4.1 mL | 2.4 mL | 25.8 µM·h | 0.04 | 30 nM | – | 800 nM | – | – | – | 9600 nM |
| O=C([O-])c1cc(-c2cccc(COc3ccc4c(c3)CN(C3CCCC3)C4=O)c2)ccc1Cl.[Na+] | 3000 nM | – | 42.5 µM·h | – | 3 mL | – | – | 0.039 | – | 0.6 mL | – | 28200 nM | 71.4% | 11.8 µM·h | – |
